According to ChEMBL document CHEMBL3734675, “Synthesis, antimycobacterial and antibacterial activity of fluoroquinolone derivatives containing an 3-alkoxyimino-4-(cyclopropylanimo)methylpyrrolidine moiety” (2015):
≈ marks a conversion by molar mass, not a printed value.

Columns and labels:
Format in all cases: functional
Enterococcus faecalis [1] = test: Antibacterial activity against Enterococcus faecalis 14-1 after 18 to 24 hrs by two-fold serial dilution method
Summary of the method: (§1)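 Twofold serial dilution in agar media against Gram-positive and Gram-negative strains. Plates incubated at 35 °C for 18–24 h. MIC read as the lowest compound concentration giving complete inhibition of bacterial growth.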

Streptococcus pneumoniae = test: Antibacterial activity against methicillin-resistant Streptococcus pneumoniae ATCC 19615 after 18 to 24 hrs by two-fold serial dilution method
Summary of the method: (§2)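 Agar media, standard twofold serial dilution. MIC is the lowest concentration giving complete inhibition of bacterial growth after incubation at 35 °C for 18–24 h. Ciprofloxacin and levofloxacin were run as comparators.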

Escherichia coli [2] = test: Antibacterial activity against extended-spectrum beta-lactamase producing Escherichia coli 14-1 after 18 to 24 hrs by two-fold serial dilution method; summary of the method: as §1
Escherichia coli [3] = test: Antibacterial activity against Escherichia coli ATCC 25922 after 18 to 24 hrs by two-fold serial dilution method; summary of the method: as §1
Pseudomonas aeruginosa [4] = test: Antibacterial activity against Pseudomonas aeruginosa 14-9 after 18 to 24 hrs by two-fold serial dilution method; summary of the method: as §1
[5] = test system: Staphylococcus epidermidis; test: Antibacterial activity against methicillin-resistant Staphylococcus epidermidis 14-22 after 18 to 24 hrs by two-fold serial dilution method; summary of the method: as §2
Klebsiella pneumoniae [6] = test: Antibacterial activity against Klebsiella pneumoniae 14-3 after 18 to 24 hrs by two-fold serial dilution method; summary of the method: as §1
Escherichia coli [7] = test: Antibacterial activity against Escherichia coli 14-1 after 18 to 24 hrs by two-fold serial dilution method; summary of the method: as §1
[8] = test system: Staphylococcus epidermidis; test: Antibacterial activity against methicillin-resistant Staphylococcus epidermidis 14-21 after 18 to 24 hrs by two-fold serial dilution method; summary of the method: as §2
Staphylococcus aureus [9] = test: Antibacterial activity against methicillin-resistant Staphylococcus aureus 14-5 after 18 to 24 hrs by two-fold serial dilution method; summary of the method: as §2
Klebsiella pneumoniae [10] = test: Antibacterial activity against Klebsiella pneumoniae 14-4 after 18 to 24 hrs by two-fold serial dilution method; summary of the method: as §1
Staphylococcus aureus [11] = test: Antibacterial activity against Staphylococcus aureus CMCC 26003 after 18 to 24 hrs by two-fold serial dilution method; summary of the method: as §1
Klebsiella pneumoniae [12] = test: Antibacterial activity against extended-spectrum beta-lactamase producing Klebsiella pneumoniae 14-17 after 18 to 24 hrs by two-fold serial dilution method; summary of the method: as §1
[13] = test system: Staphylococcus epidermidis; test: Antibacterial activity against methicillin-sensitive Staphylococcus epidermidis 14-2 after 18 to 24 hrs by two-fold serial dilution method; summary of the method: as §1
[14] = test system: Mycobacterium tuberculosis; test: Antimycobacterial activity against Mycobacterium tuberculosis H37Rv ATCC 27294 incubated for 7 days by microplate Alamar Blue assay; details: H37Rv ATCC 27294, 168 h
Summary of the method: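 Fluorescence read-out. MIC is the lowest concentration that reduces fluorescence by at least 90% relative to the mean of replicate bacterium-only controls. Isoniazid and rifampicin were included as reference drugs.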

Enterococcus faecium [15] = test: Antibacterial activity against Enterococcus faecium 14-6 after 18 to 24 hrs by two-fold serial dilution method; summary of the method: as §1
Klebsiella pneumoniae [16] = test: Antibacterial activity against Klebsiella pneumoniae 14-1 after 18 to 24 hrs by two-fold serial dilution method; summary of the method: as §1
Klebsiella pneumoniae [17] = test: Antibacterial activity against Klebsiella pneumoniae 14-2 after 18 to 24 hrs by two-fold serial dilution method; summary of the method: as §1
Enterococcus faecium [18] = test: Antibacterial activity against Enterococcus faecium 14-5 after 18 to 24 hrs by two-fold serial dilution method; summary of the method: as §1
Staphylococcus aureus [19] = test: Antibacterial activity against methicillin-sensitive Staphylococcus aureus 14-3 after 18 to 24 hrs by two-fold serial dilution method; summary of the method: as §1
Escherichia coli [20] = test: Antibacterial activity against extended-spectrum beta-lactamase producing Escherichia coli 14-2 after 18 to 24 hrs by two-fold serial dilution method; summary of the method: as §1
Escherichia coli [21] = test: Antibacterial activity against Escherichia coli 14-2 after 18 to 24 hrs by two-fold serial dilution method; summary of the method: as §1
Pseudomonas aeruginosa [22] = test: Antibacterial activity against Pseudomonas aeruginosa 14-14 after 18 to 24 hrs by two-fold serial dilution method; summary of the method: as §1
Pseudomonas aeruginosa [23] = test: Antibacterial activity against Pseudomonas aeruginosa ATCC 27853 after 18 to 24 hrs by two-fold serial dilution method; summary of the method: as §1
Klebsiella pneumoniae [24] = test: Antibacterial activity against extended-spectrum beta-lactamase producing Klebsiella pneumoniae 14-19 after 18 to 24 hrs by two-fold serial dilution method; summary of the method: as §1
Pseudomonas aeruginosa [25] = test: Antibacterial activity against Pseudomonas aeruginosa 14-15 after 18 to 24 hrs by two-fold serial dilution method; summary of the method: as §1
Klebsiella pneumoniae [26] = test: Antibacterial activity against extended-spectrum beta-lactamase producing Klebsiella pneumoniae 14-18 after 18 to 24 hrs by two-fold serial dilution method; summary of the method: as §1
Enterococcus faecalis [27] = test: Antibacterial activity against Enterococcus faecalis 14-2 after 18 to 24 hrs by two-fold serial dilution method; summary of the method: as §1
Staphylococcus aureus [28] = test: Antibacterial activity against methicillin-sensitive Staphylococcus aureus 14-1 after 18 to 24 hrs by two-fold serial dilution method; summary of the method: as §1
[29] = test system: Staphylococcus epidermidis; test: Antibacterial activity against methicillin-resistant Staphylococcus epidermidis 14-37 after 18 to 24 hrs by two-fold serial dilution method; summary of the method: as §2
Pseudomonas aeruginosa [30] = test: Antibacterial activity against Pseudomonas aeruginosa 14-16 after 18 to 24 hrs by two-fold serial dilution method; summary of the method: as §1
Enterococcus faecium [31] = test: Antibacterial activity against Enterococcus faecium 14-2 after 18 to 24 hrs by two-fold serial dilution method; summary of the method: as §1
Staphylococcus aureus [32] = test: Antibacterial activity against methicillin-resistant Staphylococcus aureus 14-4 after 18 to 24 hrs by two-fold serial dilution method; summary of the method: as §2
Staphylococcus aureus [33] = test: Antibacterial activity against methicillin-sensitive Staphylococcus aureus 14-4 after 18 to 24 hrs by two-fold serial dilution method; summary of the method: as §1
[34] = test system: Staphylococcus epidermidis; test: Antibacterial activity against methicillin-resistant Staphylococcus epidermidis 14-39 after 18 to 24 hrs by two-fold serial dilution method; summary of the method: as §2

## CO/N=C1/CN(c2nc3c(cc2F)c(=O)c(C(=O)O)cn3[C@@H]2C[C@@H]2F)CC1(C)CNC1CC1 (stereo not given in full)
Enterococcus faecalis [1]
  MIC: 16 µg/mL (≈ 34.7 µM)
Streptococcus pneumoniae
  MIC: 0.5 µg/mL (≈ 1.08 µM)
Escherichia coli [2]
  MIC: 16 µg/mL (≈ 34.7 µM)
Escherichia coli [3]
  MIC: 1 µg/mL (≈ 2.17 µM)
Pseudomonas aeruginosa [4]
  MIC: 16 µg/mL (≈ 34.7 µM)
[5]
  MIC: 4 µg/mL (≈ 8.67 µM)
Klebsiella pneumoniae [6]
  MIC: 128 µg/mL (≈ 277 µM)
Escherichia coli [7]
  MIC: > 128 µg/mL
[8]
  MIC: 4 µg/mL (≈ 8.67 µM)
Staphylococcus aureus [9]
  MIC: 2 µg/mL (≈ 4.33 µM)
Klebsiella pneumoniae [10]
  MIC: > 128 µg/mL
Staphylococcus aureus [11]
  MIC: < 0.008 µg/mL
Klebsiella pneumoniae [12]
  MIC: 64 µg/mL (≈ 139 µM)
[13]
  MIC: 16 µg/mL (≈ 34.7 µM)
[14]
  MIC90: 0.45 µg/mL (≈ 0.975 µM)
Enterococcus faecium [15]
  MIC: 2 µg/mL (≈ 4.33 µM)
Klebsiella pneumoniae [16]
  MIC: 32 µg/mL (≈ 69.3 µM)
Klebsiella pneumoniae [17]
  MIC: 64 µg/mL (≈ 139 µM)
Enterococcus faecium [18]
  MIC: 4 µg/mL (≈ 8.67 µM)
Staphylococcus aureus [19]
  MIC: 1 µg/mL (≈ 2.17 µM)
Escherichia coli [20]
  MIC: > 128 µg/mL
Escherichia coli [21]
  MIC: > 128 µg/mL
Pseudomonas aeruginosa [22]
  MIC: 64 µg/mL (≈ 139 µM)
Pseudomonas aeruginosa [23]
  MIC: 16 µg/mL (≈ 34.7 µM)
Klebsiella pneumoniae [24]
  MIC: 32 µg/mL (≈ 69.3 µM)
Pseudomonas aeruginosa [25]
  MIC: 64 µg/mL (≈ 139 µM)
Klebsiella pneumoniae [26]
  MIC: 64 µg/mL (≈ 139 µM)
Enterococcus faecalis [27]
  MIC: 1 µg/mL (≈ 2.17 µM)
Staphylococcus aureus [28]
  MIC: 1 µg/mL (≈ 2.17 µM)
[29]
  MIC: 2 µg/mL (≈ 4.33 µM)
Pseudomonas aeruginosa [30]
  MIC: 32 µg/mL (≈ 69.3 µM)
Enterococcus faecium [31]
  MIC: 4 µg/mL (≈ 8.67 µM)
Staphylococcus aureus [32]
  MIC: 4 µg/mL (≈ 8.67 µM)
Staphylococcus aureus [33]
  MIC: 2 µg/mL (≈ 4.33 µM)
[34]
  MIC: 4 µg/mL (≈ 8.67 µM)

## CO/N=C1/CN(c2nc3c(cc2F)c(=O)c(C(=O)O)cn3C2CC2)CC1CNC1CC1 (stereo not given)
Enterococcus faecalis [1]
  MIC: 64 µg/mL (≈ 149 µM)
Streptococcus pneumoniae
  MIC: 4 µg/mL (≈ 9.31 µM)
Escherichia coli [2]
  MIC: 16 µg/mL (≈ 37.3 µM)
Escherichia coli [3]
  MIC: 0.5 µg/mL (≈ 1.16 µM)
Pseudomonas aeruginosa [4]
  MIC: 8 µg/mL (≈ 18.6 µM)
[5]
  MIC: 16 µg/mL (≈ 37.3 µM)
Klebsiella pneumoniae [6]
  MIC: 128 µg/mL (≈ 298 µM)
Escherichia coli [7]
  MIC: > 128 µg/mL
[8]
  MIC: 16 µg/mL (≈ 37.3 µM)
Staphylococcus aureus [9]
  MIC: 8 µg/mL (≈ 18.6 µM)
Klebsiella pneumoniae [10]
  MIC: > 128 µg/mL
Staphylococcus aureus [11]
  MIC: < 0.008 µg/mL
Klebsiella pneumoniae [12]
  MIC: 16 µg/mL (≈ 37.3 µM)
[13]
  MIC: > 128 µg/mL
[14]
  MIC90: 0.44 µg/mL (≈ 1.02 µM)
Enterococcus faecium [15]
  MIC: 32 µg/mL (≈ 74.5 µM)
Klebsiella pneumoniae [16]
  MIC: 128 µg/mL (≈ 298 µM)
Klebsiella pneumoniae [17]
  MIC: 128 µg/mL (≈ 298 µM)
Enterococcus faecium [18]
  MIC: 16 µg/mL (≈ 37.3 µM)
Staphylococcus aureus [19]
  MIC: 4 µg/mL (≈ 9.31 µM)
Escherichia coli [20]
  MIC: > 128 µg/mL
Escherichia coli [21]
  MIC: > 128 µg/mL
Pseudomonas aeruginosa [22]
  MIC: 32 µg/mL (≈ 74.5 µM)
Pseudomonas aeruginosa [23]
  MIC: 16 µg/mL (≈ 37.3 µM)
Klebsiella pneumoniae [24]
  MIC: 32 µg/mL (≈ 74.5 µM)
Pseudomonas aeruginosa [25]
  MIC: 32 µg/mL (≈ 74.5 µM)
Klebsiella pneumoniae [26]
  MIC: 16 µg/mL (≈ 37.3 µM)
Enterococcus faecalis [27]
  MIC: 0.5 µg/mL (≈ 1.16 µM)
Staphylococcus aureus [28]
  MIC: 8 µg/mL (≈ 18.6 µM)
[29]
  MIC: 32 µg/mL (≈ 74.5 µM)
Pseudomonas aeruginosa [30]
  MIC: 32 µg/mL (≈ 74.5 µM)
Enterococcus faecium [31]
  MIC: 32 µg/mL (≈ 74.5 µM)
Staphylococcus aureus [32]
  MIC: > 128 µg/mL
Staphylococcus aureus [33]
  MIC: 8 µg/mL (≈ 18.6 µM)
[34]
  MIC: 16 µg/mL (≈ 37.3 µM)

## CCO/N=C1/CN(c2nc3c(cc2F)c(=O)c(C(=O)O)cn3[C@@H]2C[C@@H]2F)CC1CNC1CC1 (stereo not given in full)
Enterococcus faecalis [1]
  MIC: 32 µg/mL (≈ 69.3 µM)
Streptococcus pneumoniae
  MIC: 1 µg/mL (≈ 2.17 µM)
Escherichia coli [2]
  MIC: 16 µg/mL (≈ 34.7 µM)
Escherichia coli [3]
  MIC: 0.03 µg/mL (≈ 0.065 µM)
Pseudomonas aeruginosa [4]
  MIC: 8 µg/mL (≈ 17.3 µM)
[5]
  MIC: 8 µg/mL (≈ 17.3 µM)
Klebsiella pneumoniae [6]
  MIC: 128 µg/mL (≈ 277 µM)
Escherichia coli [7]
  MIC: 128 µg/mL (≈ 277 µM)
[8]
  MIC: 16 µg/mL (≈ 34.7 µM)
Staphylococcus aureus [9]
  MIC: 8 µg/mL (≈ 17.3 µM)
Klebsiella pneumoniae [10]
  MIC: 128 µg/mL (≈ 277 µM)
Staphylococcus aureus [11]
  MIC: < 0.008 µg/mL
Klebsiella pneumoniae [12]
  MIC: 32 µg/mL (≈ 69.3 µM)
[13]
  MIC: 64 µg/mL (≈ 139 µM)
[14]
  MIC90: 0.72 µg/mL (≈ 1.56 µM)
Enterococcus faecium [15]
  MIC: 32 µg/mL (≈ 69.3 µM)
Klebsiella pneumoniae [16]
  MIC: 32 µg/mL (≈ 69.3 µM)
Klebsiella pneumoniae [17]
  MIC: 32 µg/mL (≈ 69.3 µM)
Enterococcus faecium [18]
  MIC: 16 µg/mL (≈ 34.7 µM)
Staphylococcus aureus [19]
  MIC: 4 µg/mL (≈ 8.67 µM)
Escherichia coli [20]
  MIC: 128 µg/mL (≈ 277 µM)
Escherichia coli [21]
  MIC: > 128 µg/mL
Pseudomonas aeruginosa [22]
  MIC: 32 µg/mL (≈ 69.3 µM)
Pseudomonas aeruginosa [23]
  MIC: 16 µg/mL (≈ 34.7 µM)
Klebsiella pneumoniae [24]
  MIC: 64 µg/mL (≈ 139 µM)
Pseudomonas aeruginosa [25]
  MIC: 32 µg/mL (≈ 69.3 µM)
Klebsiella pneumoniae [26]
  MIC: 32 µg/mL (≈ 69.3 µM)
Enterococcus faecalis [27]
  MIC: 0.125 µg/mL (≈ 0.271 µM)
Staphylococcus aureus [28]
  MIC: 4 µg/mL (≈ 8.67 µM)
[29]
  MIC: 16 µg/mL (≈ 34.7 µM)
Pseudomonas aeruginosa [30]
  MIC: 32 µg/mL (≈ 69.3 µM)
Enterococcus faecium [31]
  MIC: 4 µg/mL (≈ 8.67 µM)
Staphylococcus aureus [32]
  MIC: 16 µg/mL (≈ 34.7 µM)
Staphylococcus aureus [33]
  MIC: 8 µg/mL (≈ 17.3 µM)
[34]
  MIC: 32 µg/mL (≈ 69.3 µM)
